# The source made the active and inactive calls. Cut-off read from the data, not from the text of the source, unless noted: active = inhibition above about 30%; inactive = the rest.
# Legend:
# [1] = reducers of endogenous Her2 protein level, primary screen, SKBR3 breast tumor cells, AlphaScreen, ATP viability (AID 461;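 active = Her2 level under about 52% in both replicate screens, with viability over 70% of control, limit read from the data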;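 for Her2 level: lower value means less Her2 protein in the cells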;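 for viability: percent of carrier control wells set as 100% viability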); settings: 18-24 h, measured here: SKBR3 viability, ATP luminescence, at 10 µM
# [2] = target: Receptor tyrosine-protein kinase erbB-2 (Homo sapiens) (UniProt P04626); experiment: as above; settings: 18-24 h, at 10 µM, stronger effect = lower value
# Sequence of Receptor tyrosine-protein kinase erbB-2 (Homo sapiens) (P04626 whole entry, looked up): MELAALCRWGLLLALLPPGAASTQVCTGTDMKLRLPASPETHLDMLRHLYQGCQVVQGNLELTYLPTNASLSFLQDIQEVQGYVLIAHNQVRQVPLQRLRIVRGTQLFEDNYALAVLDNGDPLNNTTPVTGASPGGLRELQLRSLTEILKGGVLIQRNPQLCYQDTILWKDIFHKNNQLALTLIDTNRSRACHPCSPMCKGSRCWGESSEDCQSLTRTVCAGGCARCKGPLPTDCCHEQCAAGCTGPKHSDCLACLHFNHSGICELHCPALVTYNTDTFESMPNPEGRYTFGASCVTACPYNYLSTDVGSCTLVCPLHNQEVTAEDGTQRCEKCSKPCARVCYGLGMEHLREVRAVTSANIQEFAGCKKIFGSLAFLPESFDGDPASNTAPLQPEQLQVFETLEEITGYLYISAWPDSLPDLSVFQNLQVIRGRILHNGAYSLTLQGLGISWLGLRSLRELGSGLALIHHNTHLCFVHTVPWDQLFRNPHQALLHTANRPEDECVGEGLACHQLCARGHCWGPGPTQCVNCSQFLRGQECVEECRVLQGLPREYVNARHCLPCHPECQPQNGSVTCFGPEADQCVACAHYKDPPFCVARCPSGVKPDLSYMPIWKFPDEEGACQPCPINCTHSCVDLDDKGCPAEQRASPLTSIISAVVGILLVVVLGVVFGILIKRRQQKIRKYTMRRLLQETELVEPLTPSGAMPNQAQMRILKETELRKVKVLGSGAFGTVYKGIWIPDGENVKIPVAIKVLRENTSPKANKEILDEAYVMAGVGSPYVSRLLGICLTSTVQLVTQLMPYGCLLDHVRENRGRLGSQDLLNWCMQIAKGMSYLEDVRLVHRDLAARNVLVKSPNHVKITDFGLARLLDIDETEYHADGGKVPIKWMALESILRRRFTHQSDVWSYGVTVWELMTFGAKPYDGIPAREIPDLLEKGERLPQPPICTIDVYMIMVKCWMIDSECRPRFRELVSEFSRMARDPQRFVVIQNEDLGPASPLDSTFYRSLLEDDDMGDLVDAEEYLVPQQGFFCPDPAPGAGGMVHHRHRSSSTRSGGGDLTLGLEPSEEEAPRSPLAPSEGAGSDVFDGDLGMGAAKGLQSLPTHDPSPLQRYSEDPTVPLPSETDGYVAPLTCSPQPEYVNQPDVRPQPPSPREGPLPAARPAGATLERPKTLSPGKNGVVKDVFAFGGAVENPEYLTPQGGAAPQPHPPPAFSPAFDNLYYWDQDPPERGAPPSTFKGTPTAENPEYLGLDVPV
# [3] = SK-BR-3 cell growth inhibitors, pilot screen, 24 h, human (AID 572;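 active = viability at or below 10% of carrier control in both of two separate runs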;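 note: compound exposure lasted between 18 and 24 h rather than exactly 24 h; 100% = carrier-treated control wells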); settings: SK-BR-3 viability, CellTiter-Glo luminescence, at 10 µM, stronger effect = lower value
# [4] = HUVEC growth inhibition – cell-based, human, primary screen (AID 575;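 active = viability at or below 30% in both replicate assays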;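 note: 100% = median of untreated cell wells with 0.1% DMSO on each plate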); settings: HUVEC proliferation, CellTiter-Glo luminescence, 72 h; at 10 µM; stronger effect = lower value
# In short: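 Test system: primary human umbilical vein endothelial cells; medium: endothelial basal medium with 2% FBS plus growth supplements; dosing: 10 µM compound only; times: 72 h treatment at 37 °C; signal: CTG luminescence; read-out: % viability relative to median vehicle-well signal on each plate; control set: vehicle and MePR control wells; plate: 384-well, collagen-coated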
# [5] = growth inhibitors of H69AR lung tumor, primary screen, human, duplicate replicates (AID 580;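 active = viability at or under a set limit in both replicates, limit being median viability minus 3 SD, cut at about 48% in these data, passing the limit was not always enough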;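 note: 100% = mean luminescence of untreated wells and 0% = no signal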); settings: H69AR lung tumor cells viability, ATP luminescence, 72 h; at 10 µM; stronger effect = lower value
# [6] = reversal of MRP1-mediated doxorubicin resistance, pilot screen, H69AR cells, doxorubicin co-treatment (AID 601;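 active = viability loss from added drug above about 55%, and viability with drug at most 40%, in both replicates, limit read from the data, passing the limit was not always enough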); settings: CellTiter-Glo, 72 h, at 10 µM; for differential viability (reversal): stronger effect = higher value
# [7] = 384-well plate pilot, post-Golgi transport modulator project, inhibition of yeast transport mutant growth (AID 636; in the data active = inhibition above about 31%); settings: absorbance 615 nm, about 18 h, stronger effect = higher value
# [8] = growth suppression of yeast trafficking mutant, preliminary HTS, modulators of trafficking downstream of Golgi apparatus project, 1536-format plate, OD 615 nm (AID 637); settings: yeast transport mutant growth, absorbance 615 nm, 18 h; stronger effect = higher value
# [9] = H69AR cells + 2 uM doxorubicin, measured here: viability with 2 uM doxorubicin, stronger effect = lower value
# [10] = H69AR cells, compound alone cytotoxicity
Structure (SMILES),viability [1],Her2 level [2],viability [3],viability [4],viability [5],differential viability (reversal) ([6]; H69AR cells + 2 uM doxorubicin),"viability [6, 9]","viability [6, 10]",inhibition [7],inhibition [8]
CC(=O)N(C)C1(c2nnnn2CCOC(=O)Nc2ccc(Cl)cc2)CCCCC1,114%,114% (inactive),114% (inactive),98.1% (inactive),104% (inactive),12.5% (inactive),91%,104%,-1.45% (inactive),-8.33% (inactive)
COc1ccc(CCNS(=O)(=O)c2ccc3oc(C(=O)O)c(C)c3c2)cc1OC,109%,92% (inactive),109% (inactive),112% (inactive),88.7% (inactive),-2.46% (inactive),91.2%,88.7%,0.78% (inactive),1.15% (inactive)
CCOc1ccc(CSC(CC(=O)O)C(=O)O)cc1 (stereo not given),90%,83.5% (inactive),90% (inactive),84.1% (inactive),84.2% (inactive),-2.67% (inactive),86.8%,84.2%,-3.29% (inactive),0.55% (inactive)
Nn1c(SCC(=O)Nc2ccc3c(c2)OCCO3)nnc1C(F)(F)F,88.5%,78.5% (inactive),88.5% (inactive),88.3% (inactive),80.9% (inactive),-7.85% (inactive),88.8%,80.9%,-2.5% (inactive),1.27% (inactive)
C=CCn1c(-c2cccs2)nc2nc3ccccc3nc21,87%,106% (inactive),87% (inactive),80.2% (inactive),54.3% (inactive),-18.6% (inactive),72.9%,54.3%,-1.82% (inactive),-8.73% (inactive)
COC(=O)c1cc(OC)c(OCc2cc(C(=O)OC)oc2C)c(OC)c1,95%,89.5% (inactive),95% (inactive),107% (inactive),90.7% (inactive),1.03% (inactive),89.7%,90.7%,-9.32% (inactive),1.8% (inactive)
COc1ccc(-c2noc(-c3ccccc3C(=O)Nc3cccnc3)n2)cc1OC,89.5%,83% (inactive),89.5% (inactive),80.6% (inactive),90.4% (inactive),14.8% (inactive),75.7%,90.4%,-3.6% (inactive),-2.38% (inactive)
O=C1C(C=NCCCn2ccnc2)=C(O)c2ccccc21,83%,82.5% (inactive),83% (inactive),105% (inactive),99.2% (inactive),17.2% (inactive),82%,99.2%,-5.14% (inactive),-1.75% (inactive)
Cc1cccc(-n2nnc(C(=O)NCc3ccccc3)c2N)c1,110%,84.5% (inactive),110% (inactive),102% (inactive),90.4% (inactive),3.36% (inactive),87%,90.4%,0.92% (inactive),-3.45% (inactive)
CC(=O)Nc1ccc(S(=O)(=O)Nc2nc3n(n2)C(c2ccccc2)CC(=O)N3)cc1 (stereo not given),99.5%,83.5% (inactive),99.5% (inactive),102% (inactive),107% (inactive),6.67% (inactive),99.9%,107%,-7.7% (inactive),-0.32% (inactive)
COc1ccccc1OCC(=O)Nc1ccc(S(=O)(=O)Nc2nc(C)cc(C)n2)cc1,90.5%,184% (inactive),90.5% (inactive),98.7% (inactive),96.3% (inactive),7.8% (inactive),88.5%,96.3%,-3.59% (inactive),-5.5% (inactive)
COc1ccc(OC)c(C2=Nn3c(nnc3C3CCCCC3)SC2)c1,94%,104% (inactive),94% (inactive),75.4% (inactive),78.1% (inactive),0.07% (inactive),78%,78.1%,5.92% (inactive),3.06% (inactive)
Cc1ccc(S(=O)(=O)N(CC(=O)N2CCC(C(N)=O)CC2)c2cccc(C(F)(F)F)c2)cc1,99.5%,120% (inactive),99.5% (inactive),87.8% (inactive),82.9% (inactive),-6.52% (inactive),89.4%,82.9%,-3.33% (inactive),5% (inactive)
O=C(CSc1nnc(-c2c[nH]c3ccccc23)o1)N(Cc1ccccc1)c1ccc(F)cc1,100%,102% (inactive),100% (inactive),65.9% (inactive),82.4% (inactive),-14.3% (inactive),96.6%,82.4%,2.53% (inactive),7.7% (inactive)
CSc1ccccc1N=CC1=C(O)CC(C)(C)CC1=O,118%,96% (inactive),118% (inactive),67.1% (inactive),89.2% (inactive),-0.87% (inactive),90.1%,89.2%,-4.94% (inactive),-3.28% (inactive)
O=S(c1ccsc1)c1ccsc1,116%,87% (inactive),116% (inactive),104% (inactive),88.7% (inactive),-4.55% (inactive),93.2%,88.7%,1.6% (inactive),1.29% (inactive)

Structure (SMILES),viability [1],Her2 level [2],viability [3],viability [4],viability [5],differential viability (reversal) ([6]; H69AR cells + 2 uM doxorubicin),"viability [6, 9]","viability [6, 10]",inhibition [7],inhibition [8]
CCOC(=O)C1=C(O)C(=O)N(c2ccc(S(N)(=O)=O)cc2)C1c1ccccc1 (stereo not given),97.5%,110% (inactive),97.5% (inactive),96.7% (inactive),96.7% (inactive),1.46% (inactive),95.2%,96.7%,-6.53% (inactive),-6.23% (inactive)
CCOc1ccc(NC(=O)CN2CCN(CC(=O)Nc3ccc(F)c(F)c3)CC2)cc1,95%,102% (inactive),95% (inactive),89.3% (inactive),79.8% (inactive),22.7% (inactive),57.1%,79.8%,-3.6% (inactive),4.92% (inactive)
Cc1nc(CNS(=O)(=O)c2cc(C)c(C)cc2C)cs1,99%,89% (inactive),99% (inactive),121% (inactive),94.3% (inactive),4.38% (inactive),89.9%,94.3%,-7.57% (inactive),1.67% (inactive)
COc1ccc(-n2c(=O)c3c4c(sc3n3c(C)nnc23)CCCC4)cc1,78.5%,94% (inactive),78.5% (inactive),101% (inactive),96.5% (inactive),15.6% (inactive),80.9%,96.5%,0.13% (inactive),-5.33% (inactive)
Cc1ccc(-c2nnn(CC(=O)NC3CC4CCC3C4)n2)cc1 (stereo not given),109%,91% (inactive),109% (inactive),118% (inactive),93.3% (inactive),5.1% (inactive),88.2%,93.3%,-6.58% (inactive),-6.77% (inactive)
O=C1N(CCCCN2C(=O)C3(OCCO3)c3ccccc32)c2ccccc2C12OCCO2,100%,84.5% (inactive),100% (inactive),73.2% (inactive),84.9% (inactive),11.1% (inactive),73.7%,84.9%,-0.39% (inactive),11.5% (inactive)
CC(=O)Nc1ccc(Cl)c(C(N)=O)c1,110%,108% (inactive),110% (inactive),97.1% (inactive),95.3% (inactive),8.55% (inactive),86.8%,95.3%,-3.68% (inactive),6.07% (inactive)
CCOC(=O)Cn1c(S(=O)(=O)Cc2ccccc2)nc2ccccc21,86%,89.5% (inactive),86% (inactive),103% (inactive),91.5% (inactive),4.28% (inactive),87.2%,91.5%,-0.13% (inactive),-3% (inactive)
Cn1c(=O)c(C(=O)Nc2cccnc2)c(O)c2ccccc21,81%,59.5% (inactive),81% (inactive),105% (inactive),88.4% (inactive),-9.81% (inactive),98.2%,88.4%,-3.65% (inactive),2.46% (inactive)
FC(F)Oc1ccc(-c2csc(Cc3nnc4n3CCCCC4)n2)cc1,78%,102% (inactive),78% (inactive),110% (inactive),97.2% (inactive),5.74% (inactive),91.5%,97.2%,-7.26% (inactive),-9.05% (inactive)
Cn1c(SCc2nnc3n2CCCCC3)nc2ccccc21,103%,98.5% (inactive),103% (inactive),98.3% (inactive),98.2% (inactive),4.2% (inactive),94%,98.2%,-6.67% (inactive),2.54% (inactive)
CCOc1ccccc1C(=O)NCCC(=O)O,95%,112% (inactive),95% (inactive),111% (inactive),96.4% (inactive),1.32% (inactive),95.1%,96.4%,-0.66% (inactive),11.3% (inactive)
Cc1cc(OCC(=O)Nc2ccc3oc(-c4ccncc4)nc3c2)ccc1Cl,92.5%,121% (inactive),92.5% (inactive),68% (inactive),60.1% (inactive),1.31% (inactive),58.7%,60.1%,3.95% (inactive),8.85% (inactive)
COc1ccc(-c2c(C(F)(F)F)oc3c(CN4CCN(C)CC4)c(O)ccc3c2=O)cc1,84.5%,108% (inactive),84.5% (inactive),87.9% (inactive),102% (inactive),-1.1% (inactive),103%,102%,-2.67% (inactive),-6.03% (inactive)
COc1ccc(OC)c(C2C3=C(CCCC3=O)Nc3c2c(=O)n(C)c(=O)n3C)c1 (stereo not given),106%,108% (inactive),106% (inactive),103% (inactive),102% (inactive),-5.08% (inactive),107%,102%,-2.24% (inactive),-0.33% (inactive)
CCOc1ccc(-c2nnc(N)s2)cc1,95%,90.5% (inactive),95% (inactive),96.3% (inactive),118% (inactive),25.6% (inactive),92.3%,118%,0.67% (inactive),-1.29% (inactive)

# From PubChem BioAssay
